Laboratory results published in ChEMBL document CHEMBL1155099, “Natural products in parallel synthesis: triazole libraries of nonactic acid” (2008).
Activity calls are given as the source filed them.

What was measured:
Format in all cases: functional, organism-based
Escherichia coli = test: Antibacterial activity against Escherichia coli at 1 mM by almar blue dye reduction assay
In short: (§1)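 Single-point primary screen at 1 mM using Alamar Blue dye reduction as the growth read-out.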

Candida albicans = test: Antifungal activity against Candida albicans at 1 mM by almar blue dye reduction assay; in short: as §1
Pseudomonas aeruginosa = test: Antibacterial activity against Pseudomonas aeruginosa at 1 mM by almar blue dye reduction assay; in short: as §1
Cryptococcus neoformans = test: Antifungal activity against Cryptococcus neoformans at 1 mM by almar blue dye reduction assay; in short: as §1
Bacillus subtilis = test: Antibacterial activity against Bacillus subtilis at 1 mM by almar blue dye reduction assay; in short: as §1
Staphylococcus aureus = test: Antibacterial activity against Staphylococcus aureus at 1 mM by almar blue dye reduction assay; in short: as §1
Saccharomyces cerevisiae = test: Antifungal activity against Saccharomyces cerevisiae at 1 mM by almar blue dye reduction assay; in short: as §1
Bacillus cereus = test: Antibacterial activity against Bacillus cereus at 1 mM by almar blue dye reduction assay; in short: as §1
Bacillus anthracis = test: Antibacterial activity against Bacillus anthracis at 1mM by almar blue dye reduction assay

Measured: Activity

C[C@H](C[C@@H]1CC[C@H]([C@@H](C)C(=O)N2CCCC2)O1)n1cc(C#Cc2ccccn2)nn1
inactive: all assays above

C[C@H](C[C@@H]1CC[C@H]([C@@H](C)C(=O)N2CCN(CC3CCCO3)CC2)O1)n1cc(C#Cc2ccc(Oc3ccccc3)cc2)nn1 (some centres not stated)
inactive: all assays above

CCN(CC)C(=O)[C@H](C)[C@H]1CC[C@@H](C[C@@H](C)n2cc(C#Cc3ccc(OC)cc3)nn2)O1
inactive: all assays above

CCN(CC)C(=O)[C@H](C)[C@H]1CC[C@@H](C[C@@H](C)n2cc(C#CC3=CCCCC3)nn2)O1
inactive: all assays above

C[C@H](C[C@@H]1CC[C@H]([C@@H](C)C(=O)N2CCN(CC3CCCO3)CC2)O1)n1cc(C#CCN2CCN(c3ccccc3)CC2)nn1 (some centres not stated)
inactive: all assays above

COc1ccc(C#Cc2cn([C@H](C)C[C@@H]3CC[C@H]([C@@H](C)C(=O)NC(C)C)O3)nn2)cc1
inactive: all assays above

C[C@H](C[C@@H]1CC[C@H]([C@@H](C)C(=O)N2CCCC2)O1)n1cc(C#CC2=CCCCC2)nn1
inactive: all assays above

CC(C)NC(=O)[C@H](C)[C@H]1CCC(C[C@@H](C)n2cc(C#Cc3ccccc3[N+](=O)[O-])nn2)O1 (single isomer, unassigned)
inactive: all assays above

CC(C)NC(=O)[C@H](C)C1CCC(C[C@@H](C)n2cc(C#CCNC(=O)OCc3ccccc3)nn2)O1 (single isomer, unassigned)
inactive: all assays above

CCN(CC)C(=O)[C@H](C)[C@H]1CC[C@@H](C[C@@H](C)n2cc(C#Cc3ccccc3)nn2)O1
inactive: all assays above

CCN(CC)C(=O)[C@H](C)[C@H]1CC[C@@H](C[C@@H](C)n2cc(C#CCN3CCOCC3)nn2)O1
inactive: all assays above

CCCNC(=O)NCC#Cc1cn([C@H](C)CC2CCC([C@@H](C)C(=O)N3CCCC3)O2)nn1 (single isomer, unassigned)
inactive: all assays above

CCN(CC)C(=O)[C@H](C)[C@H]1CC[C@@H](C[C@@H](C)n2cc(C#CCN3CCC(c4ccccc4)CC3)nn2)O1
inactive: all assays above
